# Test results: ChEMBL document CHEMBL3217694, “Diaryl- and triaryl-pyrrole derivatives: inhibitors of the MDM2-p53 and MDMX-p53 protein-protein interactions†Electronic supplementary information (ESI) available: Experimental details for compound synthesis, analytical data for all compounds and intermediates. Details for the biological …” (Medchemcomm, 2013)
# Calls of active or inactive are those of the source. The rule behind the calls is not given here.
# How the values were obtained:
# [1] = target: E3 ubiquitin-protein ligase Mdm2 (Homo sapiens, UniProt Q00987); test: Inhibition of MDM2-p53 interaction (unknown origin) by ELISA
# Summary of the method: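 MDM2–p53 ELISA protein–protein binding assay; IC50 values were determined in follow-up concentration–response testing.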
# [2] = target: T1, E3 ubiquitin-protein ligase Mdm2/Cellular tumor antigen p53/Protein Mdm4 (Homo sapiens) (UniProt P04637+Q00987+O15151); test: Inhibition of MDM2/MDMX-p53 interaction in human SJSA-1 cells expressing amplified MDM2 and wild-type p53 assessed as induction of MDM2 protein expression at 5 uM after 4 hrs by western blot analysis; format: cell-based
# T1 sequence (O15151 whole entry, looked up): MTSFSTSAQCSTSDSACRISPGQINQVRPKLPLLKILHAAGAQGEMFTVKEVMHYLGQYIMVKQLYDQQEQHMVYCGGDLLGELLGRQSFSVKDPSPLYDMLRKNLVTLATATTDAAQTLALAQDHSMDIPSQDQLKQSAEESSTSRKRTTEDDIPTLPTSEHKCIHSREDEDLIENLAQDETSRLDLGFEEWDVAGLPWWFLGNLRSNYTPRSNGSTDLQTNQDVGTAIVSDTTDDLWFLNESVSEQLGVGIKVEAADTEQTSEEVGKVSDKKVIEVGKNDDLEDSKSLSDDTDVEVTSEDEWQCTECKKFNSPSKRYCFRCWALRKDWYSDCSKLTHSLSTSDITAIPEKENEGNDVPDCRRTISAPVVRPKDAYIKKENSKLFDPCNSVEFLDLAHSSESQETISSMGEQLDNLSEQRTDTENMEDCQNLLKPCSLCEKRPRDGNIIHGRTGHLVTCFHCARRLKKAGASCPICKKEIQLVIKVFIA
# T1 sequence (P04637 whole entry, looked up): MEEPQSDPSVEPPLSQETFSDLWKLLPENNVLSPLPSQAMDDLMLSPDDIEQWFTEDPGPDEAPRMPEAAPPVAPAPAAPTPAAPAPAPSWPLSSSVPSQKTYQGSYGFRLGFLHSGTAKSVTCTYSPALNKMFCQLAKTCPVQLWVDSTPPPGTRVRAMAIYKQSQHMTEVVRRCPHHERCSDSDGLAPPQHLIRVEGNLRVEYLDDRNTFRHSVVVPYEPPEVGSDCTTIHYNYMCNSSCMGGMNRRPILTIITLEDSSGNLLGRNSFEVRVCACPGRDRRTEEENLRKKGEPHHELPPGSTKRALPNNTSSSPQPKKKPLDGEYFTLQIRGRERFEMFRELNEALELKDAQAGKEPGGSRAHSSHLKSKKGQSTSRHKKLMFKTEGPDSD
# T1 sequence (Q00987 whole entry, looked up): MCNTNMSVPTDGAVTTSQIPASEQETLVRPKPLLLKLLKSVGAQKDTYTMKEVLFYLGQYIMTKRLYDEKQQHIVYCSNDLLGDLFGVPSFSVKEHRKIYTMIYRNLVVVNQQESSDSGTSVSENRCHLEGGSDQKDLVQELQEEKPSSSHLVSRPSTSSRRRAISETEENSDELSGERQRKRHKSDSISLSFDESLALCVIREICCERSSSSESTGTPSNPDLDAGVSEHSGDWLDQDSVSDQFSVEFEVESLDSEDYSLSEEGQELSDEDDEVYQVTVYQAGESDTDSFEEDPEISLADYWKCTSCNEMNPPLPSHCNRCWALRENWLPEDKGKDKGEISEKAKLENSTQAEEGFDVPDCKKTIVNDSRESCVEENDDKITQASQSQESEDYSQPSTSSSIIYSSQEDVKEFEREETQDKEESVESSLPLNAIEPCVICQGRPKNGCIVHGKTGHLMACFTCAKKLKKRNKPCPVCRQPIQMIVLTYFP
# Summary of the method: (§1)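 Cell lines with defined MDM2 and p53 status were exposed to increasing compound concentrations for 4 h. p53 pathway activation (p53 and the p53-dependent proteins) was then detected by Western blotting of cell extracts.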
# [3] = target: T1, E3 ubiquitin-protein ligase Mdm2/Cellular tumor antigen p53/Protein Mdm4 (Homo sapiens); test: Inhibition of MDM2/MDMX-p53 interaction in human A2780 CP70 cells expressing p53 mutant gene assessed as induction of p21 protein expression at 0.2 to 5 uM after 4 hrs by western blot analysis; format: cell-based; summary of the method: as §1
# [4] = target: T1, E3 ubiquitin-protein ligase Mdm2/Cellular tumor antigen p53/Protein Mdm4 (Homo sapiens); test: Inhibition of MDM2/MDMX-p53 interaction in human A2780 CP70 cells expressing p53 mutant gene assessed as induction of p53 protein expression at 0.2 to 5 uM after 4 hrs by western blot analysis; format: cell-based; summary of the method: as §1
# [5] = target: T1, E3 ubiquitin-protein ligase Mdm2/Cellular tumor antigen p53/Protein Mdm4 (Homo sapiens); test: Inhibition of MDM2/MDMX-p53 interaction in human A2780 cells expressing wild-type p53 assessed as induction of MDM2 protein expression at 0.2 to 5 uM after 4 hrs by western blot analysis; format: cell-based; summary of the method: as §1
# [6] = target: T1, E3 ubiquitin-protein ligase Mdm2/Cellular tumor antigen p53/Protein Mdm4 (Homo sapiens); test: Inhibition of MDM2/MDMX-p53 interaction in human SJSA-1 cells expressing amplified MDM2 and wild-type p53 assessed as induction of p53 protein expression at 5 uM after 4 hrs by western blot analysis; format: cell-based; summary of the method: as §1
# [7] = target: T1, E3 ubiquitin-protein ligase Mdm2/Cellular tumor antigen p53/Protein Mdm4 (Homo sapiens); test: Inhibition of MDM2/MDMX-p53 interaction in human A2780 cells expressing wild-type p53 assessed as induction of p21 protein expression at 0.2 to 5 uM after 4 hrs by western blot analysis; format: cell-based; summary of the method: as §1
# [8] = target: T1, E3 ubiquitin-protein ligase Mdm2/Cellular tumor antigen p53/Protein Mdm4 (Homo sapiens); test: Inhibition of MDM2/MDMX-p53 interaction in human SJSA-1 cells expressing amplified MDM2 and wild-type p53 assessed as induction of p21 protein expression at 5 uM after 4 hrs by western blot analysis; format: cell-based; summary of the method: as §1
# [9] = target: T1, E3 ubiquitin-protein ligase Mdm2/Cellular tumor antigen p53/Protein Mdm4 (Homo sapiens); test: Inhibition of MDM2/MDMX-p53 interaction in human A2780 cells expressing wild-type p53 assessed as induction of p53 protein expression at 0.2 to 5 uM after 4 hrs by western blot analysis; format: cell-based; summary of the method: as §1
# [10] = target: T1, E3 ubiquitin-protein ligase Mdm2/Cellular tumor antigen p53/Protein Mdm4 (Homo sapiens); test: Inhibition of MDM2/MDMX-p53 interaction in human A2780 CP70 cells expressing p53 mutant gene assessed as induction of MDM2 protein expression at 0.2 to 5 uM after 4 hrs by western blot analysis; format: cell-based; summary of the method: as §1
Structure (SMILES),inhibition [1],also measured
CCN1C(=O)C(=Cc2cc(-c3ccccc3)n(-c3ccc(Br)cc3)c2-c2ccccc2)C(=O)N(CC)C1=O,Dose-dependent effect,–
O=C1NC(=S)N(c2cccc(Cl)c2)C(=O)/C1=C/c1cc(-c2ccccc2)n(-c2ccc(Cl)cc2)c1-c1ccccc1,Dose-dependent effect,–
CNC(=O)C(=Cc1cc(-c2ccccc2)n(-c2ccc(Cl)cc2)c1-c1ccccc1)C(=O)NC,Dose-dependent effect,–
Cc1ccc(-n2c(C)cc(C=C3C(=O)NC(=S)NC3=O)c2C)cc1,Dose-dependent effect,–
O=C1NC(=O)C(=Cc2cc(-c3ccccc3)n(-c3ccc(Br)cc3)c2-c2ccccc2)C(=O)N1,Dose-dependent effect,–
Cc1cc(C=C2C(=O)NC(=S)NC2=O)c(C)n1-c1sc2c(c1C#N)CCCC2,–,inhibition [2]: Active; inhibition [3]: inactive; inhibition [4]: inactive; inhibition [5]: inactive; inhibition [6]: Active; inhibition [7]: inactive; inhibition [8]: Active; inhibition [9]: inactive; inhibition [10]: inactive
Cc1cc(/C=C2\C(=O)NC(=S)N(c3ccccc3)C2=O)c(C)n1-c1ccc(Cl)cc1,Dose-dependent effect,–
CC1(C)OC(=O)C(Cc2cc(-c3ccccc3)n(-c3ccc(Br)cc3)c2-c2ccccc2)C(=O)O1,Dose-dependent effect,–
CC(C)(C)c1cc(C=C2C(=O)NC(=S)NC2=O)c(-c2ccccc2)n1-c1ccc(Cl)cc1,Dose-dependent effect,–
O=C1NC(=S)NC(=O)C1=Cc1cc(-c2ccccc2)n(-c2ccc(Cl)cc2)c1C1CC1,Dose-dependent effect,–
OCC(=Cc1cc(-c2ccccc2)n(-c2ccc(Cl)cc2)c1-c1ccccc1)CO,Dose-dependent effect,–
O=C1NC(=S)NC(=O)C1=Cc1cc(-c2ccccc2)n(-c2ccc(Br)cc2)c1C1CC1,Dose-dependent effect,–
O=C1NC(=S)NC(=O)C1=Cc1cc(C2CC2)n(-c2ccc(Cl)cc2)c1-c1ccccc1,Dose-dependent effect,–
COc1ccc(-n2c(-c3ccccc3)cc(C=C3C(=O)NC(=O)NC3=O)c2-c2ccccc2)cc1,Dose-dependent effect,–
CN1C(=O)C(=Cc2cc(-c3ccccc3)n(-c3ccc(Cl)cc3)c2-c2ccccc2)C(=O)N(C)C1=S,–,IC50 [1]: ND(Insoluble)
O=C(NCCO)C(=Cc1cc(-c2ccccc2)n(-c2ccc(Cl)cc2)c1-c1ccccc1)C(=O)NCCO,Dose-dependent effect,–
O=C1NC(=S)N(c2ccccc2)C(=O)/C1=C/c1cc(-c2ccccc2)n(-c2ccc(Cl)cc2)c1-c1ccccc1,Dose-dependent effect,inhibition [2]: Active; inhibition [3]: inactive; inhibition [4]: inactive; inhibition [5]: Active; inhibition [6]: Active; inhibition [7]: Active; inhibition [8]: Active; inhibition [9]: inactive; inhibition [10]: inactive
CCOC(=O)c1ccc(-n2c(-c3ccccc3)cc(C=C3C(=O)NC(=S)NC3=O)c2-c2ccccc2)cc1,Dose-dependent effect,–
O=C1NC(=S)NC(=O)C1=Cc1cc(C2CC2)n(-c2ccc(Br)cc2)c1-c1ccccc1,Dose-dependent effect,–

Structure (SMILES),inhibition [1],also measured
CC(C)(C)c1ccc(-n2c(-c3ccccc3)cc(C=C3C(=O)NC(=O)NC3=O)c2-c2ccccc2)cc1,Dose-dependent effect,–
O=C(O)/C=C/c1cc(-c2ccccc2)n(-c2ccc(Cl)cc2)c1-c1ccccc1,Dose-dependent effect,–
CC1(C)OC(=O)C(=Cc2cc(-c3ccccc3)n(-c3ccc(Br)cc3)c2-c2ccccc2)C(=O)O1,Dose-dependent effect,–
Cc1cc(C=C2C(=O)NC(=S)NC2=O)c(C)n1-c1ccc(Cl)cc1,Dose-dependent effect,–
O=C1NC(=S)NC(=O)C1=Cc1cc(-c2ccccc2)n(-c2ccc(Cl)cc2)c1-c1ccccc1,Dose-dependent effect,inhibition [2]: Active; inhibition [3]: inactive; inhibition [4]: inactive; inhibition [5]: Active; inhibition [6]: Active; inhibition [7]: Active; inhibition [8]: Active; inhibition [9]: inactive; inhibition [10]: inactive
CC(C)(C)c1cc(C=C2C(=O)NC(=S)NC2=O)c(-c2ccccc2)n1-c1ccc(Br)cc1,Dose-dependent effect,–
CCN1C(=O)C(=Cc2cc(-c3ccccc3)n(-c3ccc(Cl)cc3)c2-c2ccccc2)C(=O)N(CC)C1=S,Dose-dependent effect,–
N#Cc1ccc(-n2c(-c3ccccc3)cc(C=C3C(=O)NC(=O)NC3=O)c2-c2ccccc2)cc1,Dose-dependent effect,–
O=C1NC(=S)NC(=O)C1=Cc1cc(-c2ccccc2)n(-c2ccc([N+](=O)[O-])cc2)c1-c1ccccc1,Dose-dependent effect,–
CCN1C(=O)C(=Cc2cc(-c3ccccc3)n(-c3ccc(Br)cc3)c2-c2ccccc2)C(=O)N(CC)C1=S,Dose-dependent effect,–
O=C1NC(=O)C(=Cc2cc(-c3ccccc3)n(-c3ccc([N+](=O)[O-])cc3)c2-c2ccccc2)C(=O)N1,Dose-dependent effect,–
O=C1NC(=O)C(=Cc2cc(-c3ccccc3)n(-c3ccc(Cl)cc3)c2-c2ccccc2)C(=O)N1,Dose-dependent effect,–
NC(=O)C(=Cc1cc(-c2ccccc2)n(-c2ccc(Cl)cc2)c1-c1ccccc1)C(N)=O,Dose-dependent effect,–
Cc1ccc(N2C(=O)/C(=C\c3cc(-c4ccccc4)n(-c4ccc(Cl)cc4)c3-c3ccccc3)C(=O)N(c3ccccc3)C2=S)cc1C,Dose-dependent effect,–
Cc1ccc(-n2c(C)cc(/C=C3\C(=O)NC(=S)N(c4ccccc4)C3=O)c2C)cc1,Dose-dependent effect,–
COC(=O)C(=Cc1cc(-c2ccccc2)n(-c2ccc(Cl)cc2)c1-c1ccccc1)C(=O)OC,Dose-dependent effect,–
Cc1cc(C=C2C(=O)N(c3ccccc3)C(=S)N(c3ccccc3)C2=O)c(C)n1-c1ccc(Br)cc1,Dose-dependent effect,–
N#Cc1ccc(-n2c(-c3ccccc3)cc(C=C3C(=O)NC(=S)NC3=O)c2-c2ccccc2)cc1,Dose-dependent effect,–
